Measurements as given in PubChem BioAssay.
Values without a mark were called inactive. Records with an inconclusive call do not appear. Calls of active or inactive are those of the source.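 The calls were made as follows, unless noted: active = RAM network inhibition above 8.4% in each of two replicates, 3 SD over the compound average; inconclusive = above 8.4% inhibition in only one replicate; inactive = 8.4% inhibition or less in each replicate.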

What was measured:
[1] = OD615 S. cerevisiae growth inhibition, permissive medium, pilot counter-assay, permissive growth control for S. cerevisiae lifespan shortening project (AID 705;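 active = growth inhibition above 25% in both replicates, a cutoff set 3 SD above the mean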); settings: OD615, 24 h, at 10 µM, stronger effect = higher value
How it was run: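 System: Engineered DeaD yeast | Buffer or medium: SC raffinose/galactose permissive medium | Doses: 10 µM single dose, 0.25% DMSO | Times: 24 h exposure, 30 °C | Measured by: OD615 turbidity read | Read-out: Yeast growth inhibition indicated by reduced 24 h OD615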

[2] = Restrictive medium S. cerevisiae growth inhibition, OD615, pilot screen of yeast lifespan reduction project, restrictive growth control (AID 706;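 active = growth inhibition above a set limit, 3 SD over mean compound inhibition, in both replicates, cut at about 43% in these data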;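 also: modified DeaD lifespan yeast strain shifted to restrictive glucose medium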); settings: OD615, 48 h, at 10 µM, stronger effect = higher value
How it was run: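 Assay system: engineered S. cerevisiae DeaD strain; Buffer or medium: CSMM-D glucose medium; Dosing: 10 µM compound, 0.25% DMSO; Times: cell pre-growth 4 h, compound exposure 48 h, 30 °C; Detection: absorbance (optical density) measured at 615 nm.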

[3] = viability gain of MRP-1-high H69AR cells under doxorubicin, pilot screen, MRP-1 activator project, CellTiter-Glo, duplicate (AID 807;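 active = viability increase at or above a cutoff of the median across tested compounds plus 3 SD, cut at about 8.5% in these data, passing the limit was not always enough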;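 also: compound pretreatment 18-22 h then 72 h combined with doxorubicin; 0% = doxorubicin alone and 100% = vehicle without doxorubicin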); settings: H69AR viability with doxorubicin, CellTiter-Glo luminescence; at 10 µM; stronger effect = higher value
[4] = growth suppression of PTEN-deleted HCT116, pilot screen, cell-based, HCT116 clonal line, CellTiter-Glo (AID 824;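 active = viability at or below 27.92% in each of two runs, the all-compound median minus 4 SD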;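 also: 0% = 20 µM Hyamine control and 100% = vehicle cell control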); settings: 60 h, at 10 µM, stronger effect = lower value
[5] = inhibitors of the yeast RAM network, pilot screen, dse1pr::URA3 reporter, 5-FOA selection (AID 869;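 active = inhibition over a set limit, the all-compound mean plus 3 SD, in both replicate runs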;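 also: 0% = DMSO wells with no growth and 100% = 10 µM 1-NA-PP1 with full growth; RAM network block rescues cells from 5-FOA so hits raise OD615 growth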); settings: S. cerevisiae dse1pr::URA3 5-FOA growth, OD615, 2 d; at 10 µM; stronger effect = higher value; strain carries analog-sensitive mutant Cbk1 kinase
[6] = RAM signaling pathway blockade in yeast – S. cerevisiae, Pdr1DBD-CYC8 efflux-inhibited sensitized strain, primary screen (AID 1298);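 also: 0% = DMSO untreated cells without growth and 100% = 10 µM 1-NA-PP1 full growth; higher means more yeast growth rescued from 5-FOA killing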; settings: S. cerevisiae cbk1-as DSE1-URA3 strain, 5-FOA growth OD615, 2 d; at 50 µM; stronger effect = higher value

Compound	growth inhibition [1] [%]	growth inhibition [2] [%]	viability increase [3] [%]	viability [4]	inhibition [5] [%]	RAM network inhibition [6] [%]
O=C(CNC(=O)c1ccco1)OCc1ccc(Cl)cc1	-3.76	2.92	-2.32	102%	0.375	0.25
COc1ccc(OC)c(NC(=O)C(CC(C)C)NC(=O)C2CCCCC2)c1 (stereo not given)	-5.08	11.6	-5.29	86%	1.02	3.18
COc1ccc(C(=O)NC(C)c2nc3ccccc3[nH]2)cc1OC (stereo not given)	-9.91	-3.65	-1.84	97.9%	2.15	4.78
CCN(CC)C(=O)C(C)N(C#N)c1nc(NC(C)C)nc(NC(C)C)n1 (stereo not given)	-9.32	-0.315	-3.7	101%	0.715	2.25
CCNC(=O)CN(C1CCCCC1)S(=O)(=O)c1ccc(F)cc1	-8.23	-2.66	-2.01	91%	3.43	-0.15
N#Cc1ccc(Sc2nc3ccccc3[nH]2)cc1C#N	-7.23	4.58	-5.02	89.8%	2.44	1.9
CCOc1cc(C2NC(=O)NC(C)=C2C(=O)OC(C)CC)cc(Br)c1O (stereo not given)	-4.09	-10.5	-1.01	91.2%	2.17	2.16
NC(=O)CNC1CC(=O)N(CCc2ccccc2)C1=O (stereo not given)	2.06	4.79	-2.49	98.5%	0.77	1.69
O=C(Nc1cccc(F)c1)Nc1ccccn1	-10.9	-7.43	-3.54	88.1%	0.385	-0.16
Cc1ccc(N(CC(=O)NC2CC3CCC2C3)S(C)(=O)=O)cc1C (stereo not given)	-2.18	-4.39	-2.03	96.8%	1.26	5.17
O=c1c2c(nc3c(-c4ccccc4)c[nH]n13)CCCC2	-7.02	-8.55	-5.26	49.2%	1.02	0.27
O=C(Cc1c(C(=O)O)[nH]c2ccccc12)Nc1ccc2c(c1)OCO2	-7.96	-0.57	-2.23	99.7%	0.445	2.01
Cc1cccc(-n2c(=O)[nH]c3c(C(N)=O)nc(-c4ccccc4Cl)nc32)c1	-7.62	-0.18	-7.67	11.7% (active)	3.09	3.41
CCOC(=O)C1CCN(C(=O)c2cn(C)c(=O)c3cc(OC)c(OC)cc23)CC1	-3.38	-10.2	-4.21	98%	1	3.95
COc1ccc(N(CC(=O)NCc2ccco2)S(C)(=O)=O)cc1Cl	-14.3	-4.89	-3.2	91.7%	2.38	6.11
O=C1C=C(NCc2ccco2)CC(c2ccc(Cl)cc2)C1 (stereo not given)	-7.5	-22.3	-2.53	66.6%	1.2	3.64
COCCOC(=O)c1c(C)oc2ccc(OC(=O)c3cccs3)cc12	-11.1	-17	1.16	104%	2.33	6.79
Cc1ccc(CNC(=O)c2oc3ccc(S(=O)(=O)N4CCC5(CC4)OCCO5)cc3c2C)cc1	-11	-10	-0.6	52.6%	1.35	2.87
O=C1c2ccccc2C(=O)N1CSc1nnnn1-c1ccccc1	-1.45	31.4	-2.14	104%	2.01	6.61
O=C1C2C3C=CC(C3)C2C(=O)N1CCN1CCN(S(=O)(=O)c2ccc3ccccc3c2)CC1 (stereo not given)	-8.82	0.84	-5.03	83.5%	1.27	3.68

Compound	growth inhibition [1] [%]	growth inhibition [2] [%]	viability increase [3] [%]	viability [4]	inhibition [5] [%]	RAM network inhibition [6] [%]
CC(C)CC(NC(=O)C1CCC(C)CC1)C(=O)Nc1cccnc1 (stereo not given)	-8.21	-12.6	-3.68	89.5%	0.035	0.05
CCN(CC)C(=O)CSc1nsc(SCC(=O)N(CC)CC)c1C#N	-9.3	6.27	-2.27	95.3%	1.22	6.13
COC(=O)c1c(NC(=O)Cc2cccs2)sc(C)c1C	2.9	6.72	-4.9	87%	1.54	9.13
O=C(C1CCCN(S(=O)(=O)c2ccc(F)cc2)C1)N(Cc1cccs1)C1CC1 (stereo not given)	-11.5	-6.14	-1.34	71.7%	2.02	2.87
COc1cc2c(cc1OC)C(c1cccs1)NCC2 (stereo not given)	-10.4	-8.06	-3.87	92.6%	0.41	4.46
O=C(NCc1cccc(F)c1)c1noc2c1CCCC2	-12.1	-19.5	-4.68	32.7%	0.33	3.14
CCNc1nc(Oc2ccc(C(=O)OCC)cc2)nc(SC)n1	-5.11	1.57	-1.58	78.9%	2.05	2.82
CC(C)(Oc1ccc(Cl)cc1)C(=O)Nc1ncccn1	-5.31	-3.56	-2.32	101%	1.61	2.05
O=S(=O)(NCCc1csc(-c2cccnc2)n1)c1ccc2c(c1)OCCO2	-5.61	8.38	-0.72	95.5%	1.71	-0.63
O=C(O)c1ccc(N2C(=O)CC(Cc3ccccc3)C2=O)cc1 (stereo not given)	-3.14	2.02	-1.42	100%	-0.025	0.72
O=C1c2ccccc2N2C(=O)c3ccccc3C2N1Cc1ccco1 (stereo not given)	-9.32	-5.68	-4.74	85.1%	3.68	3.03
C=CCC1(O)C(=O)N2C(=C1C(=O)N1CCOCC1)c1ccccc1CC2(C)C (stereo not given)	5.07	-8.41	-2.47	99.4%	0.41	2.11
CCN(CC)CCN1C(=O)C(=O)/C(=C(/O)c2ccc(C)cc2)C1c1ccncc1 (stereo not given)	2.04	-2.02	0.64	97.9%	0.635	5.38
CCc1cccc(C)c1NC(=O)CCCC(=O)O	-0.24	-1.56	-1.29	102%	0.44	-0.21
COc1ccc(N2C(=O)CCC(C(=O)N3CCCCCC3)C2c2ccc(OC)c(OC)c2)cc1 (stereo not given)	-2.31	12.9	-1.38	99%	0.735	4.47
COc1ccccc1N1CCN(CC(O)COc2ccc3c(C)cc(=O)oc3c2)CC1 (stereo not given)	-3.12	-9.43	-2.57	92.3%	1.95	2.88
COc1ccc(CCNS(=O)(=O)c2ccc3c(c2)OCCO3)cc1OC	-9.32	-3.31	-1.53	89.9%	3.12	1.02
Cc1ccc(Cl)cc1N(CC(=O)N1CCCCCC1)S(C)(=O)=O	-9.3	10.7	-3.63	93.4%	0.635	1.37
COc1cc(/C=N/n2cnnc2)ccc1OC(=O)c1cccnc1	-8.46	-8.55	-2.5	97.8%	0.985	0.57
CCn1cc(C(=O)NCCCN2CC(C)CC(C)C2)c2cc(OC)c(OC)cc2c1=O (stereo not given)	-15.8	-7.97	-2.98	97.5%	1.03	3.13
